Source: ChEMBL document CHEMBL3407388, “Synthesis, anticancer activity and molecular docking studies on a series of heterocyclic trans-cyanocombretastatin analogues as antitubulin agents” (2015)

Columns and labels:
Assay type in all cases: functional
[1] = system: CAKI-1; assay: Cytotoxicity against human Caki1 cells assessed as growth inhibition after 48 hrs by SRB assay; details: CAKI-1, 48 h
Procedure, shortened: (§1)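 NCI 60-cell panel; compounds passing a single-dose screen (10−5 M, 48 h) were tested at five 10-fold dilutions (10−4 to 10−8 M) with 48 h drug exposure. GI50 is the molar concentration giving 50% reduction in net cell growth relative to cell numbers on day 0.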

[2] = Cytotoxicity against human Hs578T cells assessed as growth inhibition after 48 hrs by SRB assay; details: Hs-578T; procedure, shortened: as §1
[3] = system: U-251; assay: Cytotoxicity against human U251 cells assessed as growth inhibition after 48 hrs by SRB assay; details: U-251, 48 h
[4] = system: NCI-H23; assay: Cytotoxicity against human NCI-H23 cells assessed as growth inhibition after 48 hrs by SRB assay; details: NCI-H23, 48 h; procedure, shortened: as §1
[5] = system: COLO 205; assay: Cytotoxicity against human COLO205 cells assessed as growth inhibition after 48 hrs by SRB assay; details: COLO 205, 48 h; procedure, shortened: as §1
[6] = system: SK-MEL-5; assay: Cytotoxicity against human SK-MEL-5 cells assessed as growth inhibition after 48 hrs by SRB assay; details: SK-MEL-5, 48 h; procedure, shortened: as §1
[7] = system: LOX IMVI; assay: Cytotoxicity against human LOXIMVI cells assessed as growth inhibition after 48 hrs by SRB assay; procedure, shortened: as §1
[8] = Cytotoxicity against human HCT15 cells assessed as growth inhibition after 48 hrs by SRB assay; details: HCT-15, 48 h; procedure, shortened: as §1
[9] = Cytotoxicity against human NCI-ADR-RES cells assessed as growth inhibition after 48 hrs by SRB assay; procedure, shortened: as §1
[10] = system: IGROV-1; assay: Cytotoxicity against human IGROV1 cells assessed as growth inhibition after 48 hrs by SRB assay; details: IGROV-1, 48 h; procedure, shortened: as §1
[11] = Cytotoxicity against human PC3 cells assessed as growth inhibition after 48 hrs by SRB assay; details: PC-3, 48 h; procedure, shortened: as §1
[12] = system: MDA-MB-435; assay: Cytotoxicity against human MDA-MB-435 cells assessed as growth inhibition after 48 hrs by SRB assay; details: MDA-MB-435, 48 h; procedure, shortened: as §1
[13] = Cytotoxicity against human OVCAR4 cells assessed as growth inhibition after 48 hrs by SRB assay; details: OVCAR-4, 48 h; procedure, shortened: as §1
[14] = system: HCC 2998; assay: Cytotoxicity against human HCC2998 cells assessed as growth inhibition after 48 hrs by SRB assay; details: HCC 2998, 48 h; procedure, shortened: as §1
[15] = system: KM12; assay: Cytotoxicity against human KM12 cells assessed as growth inhibition after 48 hrs by SRB assay; details: KM12, 48 h; procedure, shortened: as §1
[16] = system: A498; assay: Cytotoxicity against human A498 cells assessed as growth inhibition after 48 hrs by SRB assay; details: A498, 48 h; procedure, shortened: as §1
[17] = system: BT-549; assay: Cytotoxicity against human BT549 cells assessed as growth inhibition after 48 hrs by SRB assay; details: BT-549, 48 h; procedure, shortened: as §1
[18] = system: SNB-75; assay: Cytotoxicity against human SNB75 cells assessed as growth inhibition after 48 hrs by SRB assay; details: SNB-75, 48 h
[19] = system: K562; assay: Cytotoxicity against human K562 cells assessed as growth inhibition after 48 hrs by SRB assay; details: K562, 48 h; procedure, shortened: as §1
[20] = system: TK-10; assay: Cytotoxicity against human TK10 cells assessed as growth inhibition after 48 hrs by SRB assay; details: TK-10, 48 h
[21] = system: MDA-MB-231; assay: Cytotoxicity against human MDA-MB-231 cells assessed as growth inhibition after 48 hrs by SRB assay; details: MDA-MB-231, 48 h; procedure, shortened: as §1
[22] = system: NCI-H460; assay: Cytotoxicity against human NCI-H460 cells assessed as growth inhibition after 48 hrs by SRB assay; details: NCI-H460, 48 h; procedure, shortened: as §1
[23] = system: SF-295; assay: Cytotoxicity against human SF295 cells assessed as growth inhibition after 48 hrs by SRB assay; details: SF-295, 48 h; procedure, shortened: as §1
[24] = system: SK-OV-3; assay: Cytotoxicity against human SKOV3 cells assessed as growth inhibition after 48 hrs by SRB assay; details: SK-OV-3, 48 h; procedure, shortened: as §1
[25] = system: SF-268; assay: Cytotoxicity against human SF268 cells assessed as growth inhibition after 48 hrs by SRB assay; details: SF-268, 48 h; procedure, shortened: as §1
[26] = system: HT-29; assay: Cytotoxicity against human HT-29 cells assessed as growth inhibition after 48 hrs by SRB assay; details: HT-29, 48 h; procedure, shortened: as §1
[27] = system: RXF 393; assay: Cytotoxicity against human RXF393 cells assessed as growth inhibition after 48 hrs by SRB assay; details: RXF 393, 48 h; procedure, shortened: as §1
[28] = system: MOLT-4; assay: Cytotoxicity against human MOLT4 cells assessed as growth inhibition after 48 hrs by SRB assay; details: MOLT-4, 48 h; procedure, shortened: as §1
[29] = system: SW-620; assay: Cytotoxicity against human SW620 cells assessed as growth inhibition after 48 hrs by SRB assay; details: SW-620, 48 h
[30] = system: RPMI-8226; assay: Cytotoxicity against human RPMI8226 cells assessed as growth inhibition after 48 hrs by SRB assay; details: RPMI-8226, 48 h; procedure, shortened: as §1
[31] = system: NCI-H226; assay: Cytotoxicity against human NCI-H226 cells assessed as growth inhibition after 48 hrs by SRB assay; details: NCI-H226, 48 h; procedure, shortened: as §1
[32] = system: M14; assay: Cytotoxicity against human M14 cells assessed as growth inhibition after 48 hrs by SRB assay; details: M14, 48 h; procedure, shortened: as §1
[33] = Cytotoxicity against human OVCAR8 cells assessed as growth inhibition after 48 hrs by SRB assay; details: OVCAR-8, 48 h; procedure, shortened: as §1
[34] = system: SF-539; assay: Cytotoxicity against human SF539 cells assessed as growth inhibition after 48 hrs by SRB assay; details: SF-539, 48 h; procedure, shortened: as §1
[35] = system: DU-145; assay: Cytotoxicity against human DU145 cells assessed as growth inhibition after 48 hrs by SRB assay; details: DU-145, 48 h; procedure, shortened: as §1
[36] = system: 786-0; assay: Cytotoxicity against human 786-0 cells assessed as growth inhibition after 48 hrs by SRB assay; details: 786-0, 48 h; procedure, shortened: as §1
[37] = Cytotoxicity against human UACC62 cells assessed as growth inhibition after 48 hrs by SRB assay; details: UACC-62, 48 h
[38] = system: MCF7; assay: Cytotoxicity against human MCF7 cells assessed as growth inhibition after 48 hrs by SRB assay; details: MCF7, 48 h; procedure, shortened: as §1
[39] = Cytotoxicity against human HCT116 cells assessed as growth inhibition after 48 hrs by SRB assay; details: HCT-116, 48 h; procedure, shortened: as §1
[40] = system: SN12C; assay: Cytotoxicity against human SN12C cells assessed as growth inhibition after 48 hrs by SRB assay; procedure, shortened: as §1
[41] = system: SNB-19; assay: Cytotoxicity against human SNB19 cells assessed as growth inhibition after 48 hrs by SRB assay; details: SNB-19, 48 h; procedure, shortened: as §1
[42] = system: HL-60(TB); assay: Cytotoxicity against human HL-60(TB) cells assessed as growth inhibition after 48 hrs by SRB assay; details: HL-60, 48 h
Procedure, shortened: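 NCI 60-cell panel, leukemia subpanel. Five-dose screen at 10-fold dilutions from 10−4 to 10−8 M with 48 h drug exposure. GI50 is the molar concentration giving 50% reduction in net cell growth compared with cell numbers on day 0.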

[43] = Cytotoxicity against human OVCAR3 cells assessed as growth inhibition after 48 hrs by SRB assay; details: OVCAR-3, 48 h; procedure, shortened: as §1

## COc1ccc(/C(C#N)=C/c2c[nH]c3ccccc23)cc1OC
[1]
  GI50: 4340 nM
[2]
  GI50: 12900 nM
[3]
  GI50: 4970 nM
[4]
  GI50: 7190 nM
[5]
  GI50: 5310 nM
[6]
  GI50: 4270 nM
[7]
  GI50: 5320 nM
[8]
  GI50: 3700 nM
[9]
  GI50: 1700 nM
[10]
  GI50: 21000 nM
[11]
  GI50: 7850 nM
[12]
  GI50: 3950 nM
[13]
  GI50: 22100 nM
[14]
  GI50: 12600 nM
[15]
  GI50: 4040 nM
[16]
  GI50: 3360 nM
[17]
  GI50: 5380 nM
[18]
  GI50: 6040 nM
[19]
  GI50: 1650 nM
[20]
  GI50: 13200 nM
[21]
  GI50: 7180 nM
[22]
  GI50: 4510 nM
[23]
  GI50: 4920 nM
[24]
  GI50: 11900 nM
[25]
  GI50: 18900 nM
[26]
  GI50: 3320 nM
[27]
  GI50: 4480 nM
[28]
  GI50: 3990 nM
[29]
  GI50: 3530 nM
[30]
  GI50: 3960 nM
[31]
  GI50: 20900 nM
[32]
  GI50: 3750 nM
[33]
  GI50: 7380 nM
[34]
  GI50: 8420 nM
[35]
  GI50: 22600 nM
[36]
  GI50: 14100 nM
[37]
  GI50: 6980 nM
[38]
  GI50: 3100 nM
[39]
  GI50: 35500 nM
[40]
  GI50: 8100 nM
[41]
  GI50: 24200 nM
[42]
  GI50: 4570 nM
[43]
  GI50: 5680 nM

## COc1cc(/C(C#N)=C/c2c[nH]c3ccccc23)cc(OC)c1OC
[1]
  GI50: 58 nM
[2]
  GI50: 131 nM
[3]
  GI50: 50 nM
[4]
  GI50: 133 nM
[5]
  GI50: 474 nM
[6]
  GI50: 42 nM
[7]
  GI50: 75 nM
[8]
  GI50: 51 nM
[9]
  GI50: 39 nM
[10]
  GI50: 417 nM
[11]
  GI50: 54 nM
[12]
  GI50: 24 nM
[13]
  GI50: 338 nM
[14]
  GI50: 107 nM
[15]
  GI50: 43 nM
[16]
  GI50: 35 nM
[17]
  GI50: 1940 nM
[18]
  GI50: 42 nM
[19]
  GI50: 40 nM
[20]
  GI50: 11100 nM
[21]
  GI50: 245 nM
[22]
  GI50: 41 nM
[23]
  GI50: 42 nM
[24]
  GI50: 51 nM
[25]
  GI50: 2540 nM
[26]
  GI50: 38 nM
[27]
  GI50: 36 nM
[28]
  GI50: 131 nM
[29]
  GI50: 47 nM
[30]
  GI50: 231 nM
[31]
  GI50: 194 nM
[32]
  GI50: 53 nM
[33]
  GI50: 121 nM
[34]
  GI50: 99 nM
[35]
  GI50: 132 nM
[36]
  GI50: 90 nM
[37]
  GI50: 48 nM
[38]
  GI50: 34 nM
[39]
  GI50: 48 nM
[40]
  GI50: 699 nM
[41]
  GI50: 76 nM
[42]
  GI50: 48 nM
[43]
  GI50: 33 nM

## COc1ccc(/C(C#N)=C/c2cc3ccccc3[nH]2)cc1OC
[1]
  GI50: 103 nM
[2]
  GI50: 133 nM
[3]
  GI50: 75 nM
[4]
  GI50: 236 nM
[5]
  GI50: 232 nM
[6]
  GI50: 142 nM
[7]
  GI50: 64 nM
[8]
  GI50: 48 nM
[9]
  GI50: 40 nM
[10]
  GI50: 482 nM
[11]
  GI50: 62 nM
[12]
  GI50: 21 nM
[13]
  GI50: 735 nM
[14]
  GI50: 366 nM
[15]
  GI50: 76 nM
[16]
  GI50: 40 nM
[17]
  GI50: 97.8 nM
[18]
  GI50: 36 nM
[19]
  GI50: 39 nM
[20]
  GI50: 5560 nM
[21]
  GI50: 291 nM
[22]
  GI50: 53 nM
[23]
  GI50: 36 nM
[24]
  GI50: 394 nM
[25]
  GI50: 1480 nM
[26]
  GI50: 48 nM
[27]
  GI50: 151 nM
[28]
  GI50: 84 nM
[29]
  GI50: 42 nM
[30]
  GI50: 151 nM
[31]
  GI50: 399 nM
[32]
  GI50: 39 nM
[33]
  GI50: 326 nM
[34]
  GI50: 47 nM
[35]
  GI50: 206 nM
[36]
  GI50: 602 nM
[37]
  GI50: 38 nM
[38]
  GI50: 289 nM
[39]
  GI50: 44 nM
[40]
  GI50: 779 nM
[41]
  GI50: 189 nM
[42]
  GI50: 34 nM
[43]
  GI50: 34 nM
